In ChEMBL document CHEMBL2429834, “Potent histone deacetylase inhibitors derived from 4-(aminomethyl)-N-hydroxybenzamide with high selectivity for the HDAC6 isoform” (J Med Chem, 2013):
pIC50: −log10 of the molar value.

How the values were obtained:
[1] = biological target: T1, Polyamine deacetylase HDAC10 (Homo sapiens, UniProt Q969S8); test: Inhibition of N-terminal GST-tagged recombinant human HDAC10 (1 to 481) expressed in baculovirus using Arg-His-Lys-Lys (Ac) as substrate after 1 hr by fluorescence plate reader analysis
T1 sequence (Q969S8 whole entry): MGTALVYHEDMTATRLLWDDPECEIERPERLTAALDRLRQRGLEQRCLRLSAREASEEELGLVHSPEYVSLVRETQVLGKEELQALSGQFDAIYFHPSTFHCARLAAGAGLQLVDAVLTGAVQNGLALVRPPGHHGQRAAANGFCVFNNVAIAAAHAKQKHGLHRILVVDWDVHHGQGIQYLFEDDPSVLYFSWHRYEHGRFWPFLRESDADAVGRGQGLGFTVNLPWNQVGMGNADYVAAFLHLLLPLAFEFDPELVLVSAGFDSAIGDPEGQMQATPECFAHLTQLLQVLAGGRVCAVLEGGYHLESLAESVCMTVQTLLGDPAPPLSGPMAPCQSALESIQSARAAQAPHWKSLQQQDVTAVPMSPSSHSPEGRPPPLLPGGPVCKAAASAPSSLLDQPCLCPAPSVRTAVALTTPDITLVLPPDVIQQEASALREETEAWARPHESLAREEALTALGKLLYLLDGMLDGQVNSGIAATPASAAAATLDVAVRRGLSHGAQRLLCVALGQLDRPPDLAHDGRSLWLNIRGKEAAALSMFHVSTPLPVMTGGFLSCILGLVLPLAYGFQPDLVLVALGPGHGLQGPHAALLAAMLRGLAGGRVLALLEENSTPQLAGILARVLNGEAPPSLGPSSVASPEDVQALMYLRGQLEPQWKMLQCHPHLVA

[2] = biological target: T2, Protein deacetylase HDAC6 (Homo sapiens, UniProt Q9UBN7); test: Inhibition of N-terminal GST-tagged recombinant HDAC6 (unknown origin) assessed as deacetylation of Ac-Arg-Gly-Lys (Ac) after 1 hr by fluorescence plate reader analysis in presence of trypsin
T2 sequence (Q9UBN7 whole entry): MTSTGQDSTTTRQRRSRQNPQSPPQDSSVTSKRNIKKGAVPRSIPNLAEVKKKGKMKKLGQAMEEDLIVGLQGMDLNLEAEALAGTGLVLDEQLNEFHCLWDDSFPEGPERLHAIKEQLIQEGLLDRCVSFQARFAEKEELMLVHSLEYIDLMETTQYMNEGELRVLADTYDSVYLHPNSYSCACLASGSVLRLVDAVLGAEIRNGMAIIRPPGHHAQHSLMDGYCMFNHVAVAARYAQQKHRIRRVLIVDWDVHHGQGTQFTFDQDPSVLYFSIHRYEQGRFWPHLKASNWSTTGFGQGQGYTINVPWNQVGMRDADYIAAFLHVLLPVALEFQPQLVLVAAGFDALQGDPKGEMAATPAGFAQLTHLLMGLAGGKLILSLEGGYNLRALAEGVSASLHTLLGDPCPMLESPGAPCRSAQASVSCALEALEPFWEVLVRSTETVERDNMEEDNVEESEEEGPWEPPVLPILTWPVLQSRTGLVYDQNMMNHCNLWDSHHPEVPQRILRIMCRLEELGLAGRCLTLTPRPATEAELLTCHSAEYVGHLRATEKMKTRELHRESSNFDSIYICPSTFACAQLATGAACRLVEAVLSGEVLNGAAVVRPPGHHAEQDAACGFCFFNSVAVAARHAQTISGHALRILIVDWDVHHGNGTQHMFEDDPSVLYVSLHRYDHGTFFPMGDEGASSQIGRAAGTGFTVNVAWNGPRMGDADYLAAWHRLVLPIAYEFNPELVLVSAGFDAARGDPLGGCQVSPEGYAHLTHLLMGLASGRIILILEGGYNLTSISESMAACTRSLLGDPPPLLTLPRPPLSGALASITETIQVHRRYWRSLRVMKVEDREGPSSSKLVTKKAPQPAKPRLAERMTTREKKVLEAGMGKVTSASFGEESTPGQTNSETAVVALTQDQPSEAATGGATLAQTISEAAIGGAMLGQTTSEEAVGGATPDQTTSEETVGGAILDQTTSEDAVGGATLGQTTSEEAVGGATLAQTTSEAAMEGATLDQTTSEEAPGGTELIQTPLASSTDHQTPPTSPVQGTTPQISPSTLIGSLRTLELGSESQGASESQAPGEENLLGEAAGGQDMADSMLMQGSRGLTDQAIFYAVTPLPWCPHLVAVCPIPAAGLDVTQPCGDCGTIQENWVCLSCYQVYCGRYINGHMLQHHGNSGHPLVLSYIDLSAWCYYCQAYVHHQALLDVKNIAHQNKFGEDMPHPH

[3] = biological target: T3, Protein deacetylase HDAC6 (Homo sapiens) (UniProt Q9UBN7); test: Inhibition of HDAC6 in human HeLa cells using acetyl tubulin as substrate assessed as Ac-Lys accumulation in nuclear histones at 20 uM after 24 hrs by immunofluorescence assay relative to control
T3 sequence (whole entry): T2 sequence (Q9UBN7 whole entry)

[4] = Selectivity ratio of IC50 for HDAC1/2 in human HeLa cell nuclear extract to IC50 for N-terminal GST-tagged recombinant HDAC6 (unknown origin); format: cell-based
Method in brief: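 HDAC6 leg: 1 nM GST-HDAC6 with 8 μM Ac-Arg-Gly-Lys(Ac)-AMC. Nuclear-extract leg: 30 μg/mL HeLa nuclear extract (mainly HDAC1/2) with 20 μM of the same substrate in 50 mM Tris-Cl, 137 mM NaCl, 2.7 mM KCl, 1 mM MgCl2, pH 8.0.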

Histone deacetylase 4 = Histone deacetylase 4 (Homo sapiens, UniProt P56524); test: Inhibition of N-terminal GST-tagged recombinant human HDAC4 (627 to 1085) expressed in baculovirus using acetyl-Lys(trifluoroacetyl)-AMC as substrate after 2 hrs by fluorescence plate reader analysis
Chain of Histone deacetylase 4 (P56524 whole entry): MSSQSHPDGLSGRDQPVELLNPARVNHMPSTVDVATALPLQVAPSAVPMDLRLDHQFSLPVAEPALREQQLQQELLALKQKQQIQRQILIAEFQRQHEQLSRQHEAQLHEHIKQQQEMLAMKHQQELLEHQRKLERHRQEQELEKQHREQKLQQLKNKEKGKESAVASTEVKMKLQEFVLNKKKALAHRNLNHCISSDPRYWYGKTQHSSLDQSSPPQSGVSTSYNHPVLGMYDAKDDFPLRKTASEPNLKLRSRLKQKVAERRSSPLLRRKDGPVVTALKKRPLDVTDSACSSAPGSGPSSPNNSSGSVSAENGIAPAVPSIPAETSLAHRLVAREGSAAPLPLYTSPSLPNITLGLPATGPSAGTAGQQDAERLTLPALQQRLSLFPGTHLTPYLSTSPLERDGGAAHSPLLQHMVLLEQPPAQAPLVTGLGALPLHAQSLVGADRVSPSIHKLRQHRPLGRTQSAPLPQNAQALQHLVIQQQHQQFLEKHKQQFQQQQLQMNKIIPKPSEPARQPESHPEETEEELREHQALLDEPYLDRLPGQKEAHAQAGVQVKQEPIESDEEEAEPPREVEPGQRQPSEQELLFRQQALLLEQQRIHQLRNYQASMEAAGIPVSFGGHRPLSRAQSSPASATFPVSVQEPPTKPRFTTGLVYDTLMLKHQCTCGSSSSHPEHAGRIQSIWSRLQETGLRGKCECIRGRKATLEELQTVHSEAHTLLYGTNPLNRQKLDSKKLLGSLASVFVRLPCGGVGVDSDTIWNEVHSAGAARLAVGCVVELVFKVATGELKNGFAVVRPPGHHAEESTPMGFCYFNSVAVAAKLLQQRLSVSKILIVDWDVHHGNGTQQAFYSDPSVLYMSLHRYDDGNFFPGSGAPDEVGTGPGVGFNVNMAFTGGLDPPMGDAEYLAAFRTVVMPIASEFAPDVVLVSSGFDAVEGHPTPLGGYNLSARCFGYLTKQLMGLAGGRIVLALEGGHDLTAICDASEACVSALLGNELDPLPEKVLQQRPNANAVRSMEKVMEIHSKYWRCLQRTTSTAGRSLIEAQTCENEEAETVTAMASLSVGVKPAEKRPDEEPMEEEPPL

Homo sapiens = species: Homo sapiens; test: Selectivity ratio of IC50 for full length C-terminal His6x-tagged recombinant human HDAC8 to IC50 for N-terminal GST-tagged recombinant HDAC6 (unknown origin)
Histone deacetylase 3 = Histone deacetylase 3 (Homo sapiens, UniProt O15379); test: Inhibition of full length C-terminal His6x-tagged recombinant human HDAC3 expressed in baculovirus using Arg-His-Lys-Lys (Ac) as substrate after 2 hrs by fluorescence plate reader analysis
Chain of Histone deacetylase 3 (O15379 whole entry): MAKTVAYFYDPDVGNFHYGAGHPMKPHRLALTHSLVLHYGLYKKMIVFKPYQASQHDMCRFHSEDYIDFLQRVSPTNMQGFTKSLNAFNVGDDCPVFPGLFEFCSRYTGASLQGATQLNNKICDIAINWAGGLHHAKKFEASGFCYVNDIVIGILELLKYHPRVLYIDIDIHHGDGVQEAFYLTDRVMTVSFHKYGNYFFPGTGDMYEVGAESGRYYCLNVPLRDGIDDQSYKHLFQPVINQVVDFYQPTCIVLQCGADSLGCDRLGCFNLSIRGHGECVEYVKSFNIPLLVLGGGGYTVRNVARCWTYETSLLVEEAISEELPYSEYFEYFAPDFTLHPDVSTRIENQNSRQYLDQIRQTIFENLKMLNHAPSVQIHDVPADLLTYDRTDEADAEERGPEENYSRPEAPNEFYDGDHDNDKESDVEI

Histone deacetylase 1 = Histone deacetylase 1 (Homo sapiens, UniProt Q13547); test: Inhibition of full length GST-tagged recombinant human HDAC1 expressed in baculovirus using Arg-His-Lys-Lys (Ac) as substrate after 2 hrs by fluorescence plate reader analysis
Chain of Histone deacetylase 1 (Q13547 whole entry): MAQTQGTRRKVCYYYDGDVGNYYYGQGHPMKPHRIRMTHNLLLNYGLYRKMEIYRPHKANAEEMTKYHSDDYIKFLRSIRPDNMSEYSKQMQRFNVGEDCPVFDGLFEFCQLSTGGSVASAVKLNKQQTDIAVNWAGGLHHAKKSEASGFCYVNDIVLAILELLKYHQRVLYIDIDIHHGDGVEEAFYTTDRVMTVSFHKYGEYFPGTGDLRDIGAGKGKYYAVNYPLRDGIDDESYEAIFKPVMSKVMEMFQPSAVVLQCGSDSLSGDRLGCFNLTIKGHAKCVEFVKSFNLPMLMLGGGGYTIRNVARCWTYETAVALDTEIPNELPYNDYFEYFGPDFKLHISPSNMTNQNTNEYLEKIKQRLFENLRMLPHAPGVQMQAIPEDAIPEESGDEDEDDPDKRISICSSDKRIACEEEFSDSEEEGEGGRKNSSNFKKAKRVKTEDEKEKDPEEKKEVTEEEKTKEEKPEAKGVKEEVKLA

Row | Structure (SMILES) | pIC50 [1] | pIC50 [2] | inhibition [3] | Ratio IC50 [4] | pIC50 (Histone deacetylase 4) | Ratio IC50 (Homo sapiens) | pIC50 (Histone deacetylase 3) | pIC50 (Histone deacetylase 1)
1 | Cn1cccc1C(=O)N1Cc2ccc(C(=O)NO)cc2C1 | < 4.30 | 7.40 | < 20% | 690 | < 4.30 | 40 | < 4.30 | < 4.30
2 | Cn1cccc1C(=O)NCc1ccc(C(=O)NO)cc1 | 5.43 | 7.72 | < 20% | 115 | 4.82 | 40 | 5.35 | 5.24
3 | Cn1cccc1C(=O)N1CCCc2cc(C(=O)NO)ccc2C1 | < 4.30 | 6.59 | < 20% | > 380 | < 4.30 | 40 | < 4.30 | < 4.30
4 | CC(C)(C)C(=O)N1CCc2cc(C(=O)NO)ccc2C1 | < 4.30 | 7.28 | < 20% | 1500 | < 4.30 | 40 | < 4.30 | < 4.30
5 | CC(C)(C)C(=O)N1Cc2ccc(C(=O)NO)cc2C1 | < 4.30 | 7.05 | < 20% | 340 | < 4.30 | 40 | < 4.30 | < 4.30
6 | Cn1cccc1C(=O)N1CCc2cc(C(=O)NO)ccc2C1 | < 4.30 | 7.44 | < 20% | 500 | < 4.30 |  | 4.34 | 4.35
